Laboratory results taken from paper PMC11951523 (Genome Biology, 2025).
Like-named read-outs stand apart in the source and are kept apart here.

What was measured:
[1] = target: FnoCas12a (Francisella tularensis subsp. novicida, UniProt A0Q7Q2); format: biochemical
[2] = tested on: SpyCas9-mediated genome editing of PCSK9; test: SpyCas9-mediated anti-PCSK9 mouse model by hydrodynamic injection; format: in vivo, BALB/c mice
How it was run: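 On days 1, 4 and 7, 90 μg PX459-SpyCas9-sgPCSK9 or -sgControl in 2 ml saline was injected hydrodynamically into the tail vein over 5–8 s. Orbital blood (~100 μl) was taken days 2, 5 and 8, and heparin plasma (20 μl) was assayed by PCSK9 ELISA.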

[3] = target: T1, SpyCas9 (Streptococcus pyogenes serotype M1, UniProt Q99ZW2); test: Two-plasmid-based bacterial survival assay; format: cell-based; conditions: read-out: IC50, bacteria-based assay, Spy Cas9, bacterial survival assay using pCas and pTarget-sgSSEA plasmids, E. coli MG1655
How it was run: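 E. coli MG1655 competent cells carrying pCas (SpyCas9) electroporated with pTarget-sgSSEA, or the pT-sgControl plasmid as reference. Test compound added to the electroporated bacteria for 1.5 h at 32 °C, then plated on LB with kanamycin and spectinomycin and incubated overnight. Colonies counted and expressed as a percentage of the compound-treated sgControl strain at the same concentration (100%).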

[4] = target: T1, SpyCas9; test: biochemical; conditions: Spy Cas9
[5] = in humans; cited from earlier work
[6] = tested on: LbaCas12a; test: LbaCas12a activity assay; format: biochemical, Lachnospiraceae bacterium; conditions: for effect on the activity of LbaCas12a: complete inhibition refers to 50 μM or above
[7] = target: T2, SauCas9 (Staphylococcus aureus, UniProt J7RUA5); test: SauCas9-mediated genome editing of COSMC in HEK293FT cells, TIDE analysis; format: cell-based; conditions: read-out: IC50, cell-based assay; Sau Cas9; TIDE analysis, editing efficiency for COSMC in HEK293FT cells
T2 sequence (J7RUA5 1-1053): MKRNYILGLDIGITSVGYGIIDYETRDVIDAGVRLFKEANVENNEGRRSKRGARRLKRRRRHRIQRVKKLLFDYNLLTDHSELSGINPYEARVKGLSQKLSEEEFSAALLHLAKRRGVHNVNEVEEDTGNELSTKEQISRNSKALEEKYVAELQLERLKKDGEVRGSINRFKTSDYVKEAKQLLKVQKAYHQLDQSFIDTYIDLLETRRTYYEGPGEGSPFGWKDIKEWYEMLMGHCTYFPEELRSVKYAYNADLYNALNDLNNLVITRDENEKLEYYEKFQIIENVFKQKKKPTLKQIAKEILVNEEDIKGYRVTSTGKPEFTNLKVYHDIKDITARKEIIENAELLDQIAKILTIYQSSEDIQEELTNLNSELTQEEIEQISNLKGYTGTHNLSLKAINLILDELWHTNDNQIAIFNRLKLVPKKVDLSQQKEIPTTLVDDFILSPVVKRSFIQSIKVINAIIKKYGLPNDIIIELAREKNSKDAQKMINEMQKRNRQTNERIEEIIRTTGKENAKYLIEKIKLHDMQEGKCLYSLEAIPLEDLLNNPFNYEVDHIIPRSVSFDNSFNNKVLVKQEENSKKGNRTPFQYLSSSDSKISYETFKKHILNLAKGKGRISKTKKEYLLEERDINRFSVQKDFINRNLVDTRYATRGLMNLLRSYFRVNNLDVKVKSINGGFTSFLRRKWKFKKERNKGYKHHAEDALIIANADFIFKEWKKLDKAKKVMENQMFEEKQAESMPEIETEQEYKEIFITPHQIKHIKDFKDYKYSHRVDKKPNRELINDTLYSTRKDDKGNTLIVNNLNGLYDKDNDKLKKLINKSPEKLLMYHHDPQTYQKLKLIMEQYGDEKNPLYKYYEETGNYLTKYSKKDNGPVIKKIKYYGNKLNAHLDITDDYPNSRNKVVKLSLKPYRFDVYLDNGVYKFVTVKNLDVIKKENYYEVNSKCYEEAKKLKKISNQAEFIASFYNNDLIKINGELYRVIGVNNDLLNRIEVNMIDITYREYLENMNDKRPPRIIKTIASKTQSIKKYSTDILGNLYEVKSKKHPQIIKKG
How it was run: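 HEK293FT wt cells were co-transfected (Lipofectamine 3000) with 1 μg miniCMV-SaCas9 and 1 μg pGL3 carrying sgCOSMC-Sau or sgControl. Test compound was added right after transfection for 24 h, followed by 2.5 μg/ml puromycin selection. The COSMC locus was PCR-amplified (40 cycles), Sanger-sequenced, and editing efficiency was obtained by TIDE analysis.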

[8] = target: BE4 base editor (Streptococcus pyogenes, UniProt Q99ZW2, D10A); test: BE4-mediated base editing of EMX1 in HEK293FT cells, EditR analysis; format: cell-based; conditions: read-out: IC50, cell-based assay; BE4 base editing efficiency for EMX1 loci, HEK293FT cells
[9] = tested on: EcoRI or KpnI endonuclease; test: EcoRI or KpnI endonuclease activity assay with 2.5 kb linear DNA; format: biochemical
[10] = target: T1, SpyCas9; test: GFP-disruption assay in HEK293FT cells; format: cell-based; conditions: read-out: IC50, cell-based assay; Spy Cas9; GFP-disruption assay, PX459-SpyCas9 and pGL3-sgGFP plasmids, HEK293FT cells
[11] = tested on: E. coli MG1655; test: Toxicity to bacteria in the two-plasmid-based bacterial survival assay; format: cell-based; conditions: MG1655, bacterial survival assay
How it was run: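 MG1655 pCas-competent cells were electroporated with pT-sgControl. Test compound was added to 700 μl LB immediately afterwards and incubated 1.5 h at 32 °C, then plated on LB agar with kanamycin and spectinomycin (100 μg/ml each). Colonies were counted after overnight incubation; biological replicates n = 3.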

[12] = target: T1, SpyCas9; format: cell-based; conditions: read-out: IC50, cell-based assay; Spy Cas9; TIDE analysis, editing efficiency for COSMC or EMX1 loci in HEK293FT cells
How it was run: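 HEK293FT cells, ~2 × 10^5 per well, were seeded 1 day before transfection (Lipofectamine 3000) with 1 μg PX459-SpyCas9-sgCOSMC, -sgEMX1 or -sgControl. Test compound was added 0 or 6 h post-transfection, and cells were kept 24 h at 37 °C, then selected with 2.5 μg/ml puromycin for 36–48 h. Target loci were PCR-amplified, Sanger-sequenced and scored by TIDE.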

[13] = target: T2, SauCas9; test: In vitro purified enzyme activity assay for SauCas9; format: biochemical; conditions: Sau Cas9
[14] = target: T1, SpyCas9; test: Surface plasmon resonance assay; format: binding
How it was run: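 His-tagged SpyCas9, Ni–NTA purified and imidazole-eluted, amine-coupled to a CM5 chip at 100 μg/ml. Test compounds were diluted in 1× PBST to a series of concentrations and injected at 30 μl/min, with 120 s association and 120 s dissociation. Equilibrium KD was fitted from the response curves.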

[15] = tested on: SpyCas9; conditions: read-out: IC50 in the in vitro DNA cleavage assay; cited from earlier work
[16] = read-out: IC50, in vitro purified enzyme assay, linear substrates (87 bp oligonucleotide)
[17] = read-out: IC50, in vitro purified enzyme assay, supercoil (circular) plasmid substrate

With `CN[C@H]1C(=O)N[C@@H]2Cc3ccc(cc3)Oc3cc4cc(c3O[C@@H]3O[C@H](C(=O)O)[C@@H](O)[C@H](O)[C@H]3NC(=O)CCCCCCCCC(C)C)Oc3ccc(cc3Cl)[C@@H](O)[C@@H]3NC(=O)[C@H](NC(=O)[C@@H]4NC(=O)[C@@H](NC2=O)c2cc(cc(O)c2Cl)Oc2cc1ccc2O)c1ccc(O)c(c1)-c1c(O[C@H]2O[C@H](CO)[C@@H](O)[C@H](O)[C@@H]2O)cc(O)cc1[C@@H](C(=O)NCCCN(C)C)NC3=O` [Dalbavancin] the “effect on the activity of FnoCas12a” value [1] was “inactive to or weakly inhibited”, the “effect on the basal level of PCSK9 in vehicle-treated (sgControl) mice” value ([2]; 160 mg/kg) was “did not interfere” and the “preventive effect on loss of plasma PCSK9” value ([2]; high doses of 80 or 160 mg/kg, 2nd or 3rd treatment cycle) was “strong preventive effects”. It also gave an IC50 [3] of 12.5 to 25 µM, an IC50 ([3]; listed as dalbavancin) of about 12.5 µM and an IC50 ([4]; read-out: IC50, in vitro purified enzyme assay, linear substrates (87 bp oligonucleotide or 2.5 kb linear DNA)) of about 5 µM. The IC50 ([4]; read-out: IC50, in vitro purified enzyme assay, supercoil (circular) plasmid substrate pcDNA3.1/CT-GFP) was 10 to 20 µM, the “elimination half-time (t1/2 value)” value [5] was ~ 1 week and the “site of metabolism / elimination” value [5] was “largely eliminated in the kidney”. For the same molecule, the “effect on the activity of LbaCas12a” value [6] was “inactive to or weakly inhibited”, the IC50 [7] was about 10 µM and the IC50 [8] was 10 to 20 µM. For the same molecule, the “selectivity for Cas9 over other endonucleases EcoRI and KpnI” value [9] was “more than 10 folds”, the IC50 [10] was about 10 µM and the “toxicity to E. coli” value [11] was “did not appear to be much toxic”. For the same molecule, the IC50 [12] was about 10 µM, the IC50 [13, 16] was about 25 µM and the IC50 [13, 17] was 12.5 to 25 µM.

With `CCCCC(CC)COC(=O)CC(C(=O)OCC(CC)CCCC)S(=O)(=O)O` (stereo not shown) [Docusate] the “effect on the activity of FnoCas12a” value [1] was “completely inhibit”, the “selectivity of inhibition between SpyCas9 (Type II-A) and FnoCas12a (Type V)” value [1] was “less than 5 folds” and the IC50 ([4]; IC50, in vitro purified enzyme assay, linear substrates (87 bp oligonucleotide or 2.5 kb linear DNA)) was 20 to 50 µM. The IC50 ([4]; IC50, in vitro purified enzyme assay, supercoil (circular) plasmid substrate pcDNA3.1/CT-GFP) was 10 to 20 µM, the “selectivity of inhibition between SpyCas9 (Type II-A) and LbaCas12a (Type V)” value [6] was “less than 5 folds” and the “effect on the activity of LbaCas12a” value [6] was “completely inhibit”. The “selectivity for Cas9 over other endonucleases EcoRI and KpnI” value [9] was ~ 5 folds, the Kd [14] was 12.8 to 56.4 µM and the IC50 ([13]; IC50, in vitro purified enzyme assay, linear substrates (87 bp oligonucleotide)) was 12.5 to 25 µM. The IC50 ([13]; IC50, in vitro purified enzyme assay, supercoil (circular) plasmid substrate) was 25 to 50 µM.

In the case of `Cc1ccc(S(=O)(=O)N2CC[C@@H]3[C@H](CO)Nc4ccc(-c5ccccc5F)cc4[C@@H]32)cc1` [BRD0539], the IC50 [15] is listed as 22 µM, the IC50 [13, 16] is listed as 10 to 20 µM and the IC50 [13, 17] is listed as about 50 µM.
